Experimental data taken from ChEMBL document CHEMBL2040808, “Design, synthesis, and in vitro activity of novel 2'-O-substituted 15-membered azalides” (J Med Chem, 2012).
Values after ≈ are worked out from the molar mass of the structure shown.

Key:
[1] = system: Plasmodium falciparum; experiment: Antimalarial activity against chloroquine-sensitive Plasmodium falciparum 3D7A infected in type A rhesus-positive human erythrocytes assessed as [3H]hypoxanthine incorporation after 48 hrs by scintillation counting; type: functional, organism-based
Summary of the method: (§1)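 Modified semiautomated microdilution: compounds dissolved in DMSO, diluted in RPMI 1640 with 10% v/v human plasma, serial 1:2 dilutions in triplicate. Infected erythrocytes at 3% hematocrit, 0.25−0.55% parasitemia. [3H]hypoxanthine at 12.5−16 μCi/mL final. Incubated 48 h, 37 °C, in 5% O2/3% CO2/92% N2. Harvested on fiberglass strips, scintillation counted. IC50 by nonlinear regression of concentration−response curves.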

[2] = system: Plasmodium falciparum; experiment: Antimalarial activity against chloroquine-resistant Plasmodium falciparum W2 infected in type A rhesus-positive human erythrocytes assessed as [3H]hypoxanthine incorporation after 48 hrs by scintillation counting; type: functional, organism-based; summary of the method: as §1
[3] = system: Plasmodium falciparum; experiment: Ratio of IC50 for azithromycin to compound IC50 for chloroquine-sensitive Plasmodium falciparum 3D7A infected in type A rhesus-positive human erythrocytes assessed as [3H]hypoxanthine incorporation after 48 hrs by scintillation counting; type: functional
[4] = system: Plasmodium falciparum; experiment: Ratio of IC50 for azithromycin to compound IC50 for chloroquine-resistant Plasmodium falciparum W2 infected in type A rhesus-positive human erythrocytes assessed as [3H]hypoxanthine incorporation after 48 hrs by scintillation counting; type: functional
[5] = system: HepG2; experiment: Cytotoxicity against human HepG2 cells after 24 hrs by MTS assay; type: cell-based; settings: HepG2, 24 h
Summary of the method: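 Hep G2 cells were kept in RPMI 1640 with 10% FBS at 37 °C and 5% CO2. Wells held 50000 cells and received 1:2 serial dilutions of compound (DMSO stock diluted in medium) for 24 h. MTS reagent was then added for 2 h, absorbance was read at 490 nm, and IC50 was taken from response curves.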

[6] = Selectivity ratio of IC50 for human HepG2 cells to IC50 for chloroquine-sensitive Plasmodium falciparum 3D7A; type: ADME, cell-based; settings: HepG2 cells versus Plasmodium falciparum 3D7A, read-out: Ratio IC50
Summary of the method: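 Selectivity is the HepG2 IC50 divided by the P. falciparum IC50. For HepG2, 50000 cells per well in RPMI 1640 with 10% FBS were exposed to 1:2 serial dilutions for 24 h at 37 °C, 5% CO2. MTS was added for 2 h and absorbance read at 490 nm. Parasite IC50 came from the 48 h [3H]hypoxanthine assay.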

[7] = system: Streptococcus pneumoniae; experiment: Antibacterial activity against Streptococcus pneumoniae isolate SP030 by broth microdilution method; type: functional
Summary of the method: (§2)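 Standard broth microdilution MIC against macrolide-sensitive strains. For streptococci, 5% horse serum replaced lysed horse blood in the broth, and inocula were grown on Columbia agar with 5% sheep blood. S. aureus was grown on Mueller–Hinton agar.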

[8] = system: Streptococcus pyogenes; experiment: Antibacterial activity against Streptococcus pyogenes isolate 3565 by broth microdilution method; type: functional; summary of the method: as §2
[9] = system: Staphylococcus aureus; experiment: Antibacterial activity against Staphylococcus aureus ATCC 13709 by broth microdilution method; type: functional; summary of the method: as §2
[10] = Aqueous solubility of the compound at pH 4; type: physicochemical
[11] = Selectivity ratio of IC50 for human HepG2 cells to IC50 for chloroquine-sensitive Plasmodium falciparum 3D7A; settings: HepG2 cells versus Plasmodium falciparum 3D7A

| SMILES | IC50 [1] | IC50 [2] | Ratio IC50 [3] | Ratio IC50 [4] | IC50 [5] | selectivity ratio [6] | MIC [7] | MIC [8] | MIC [9] | solubility [10] | selectivity ratio [11] |
| --- | --- | --- | --- | --- | --- | --- | --- | --- | --- | --- | --- |
| CC[C@H]1OC(=O)[C@H](C)[C@@H](O[C@H]2C[C@@](C)(OC)[C@@H](O)[C@H](C)O2)[C@H](C)[C@@H](O[C@@H]2O[C@H](C)C[C@H](N(C)C)[C@H]2OCCCNc2ccnc3ccccc23)[C@](C)(O)C[C@@H](C)CN(C)[C@H](C)[C@@H](O)[C@]1(C)O | 64 nM | 35 nM | 3 | 3 | 80000 nM | 132 | 32 µg/mL (≈ 34.3 µM) | 32 µg/mL (≈ 34.3 µM) | 16 µg/mL (≈ 17.1 µM) | > 10000 µg/mL | 132 |
| CC[C@H]1OC(=O)[C@H](C)[C@@H](O[C@H]2C[C@@](C)(OC)[C@@H](O)[C@H](C)O2)[C@H](C)[C@@H](O[C@@H]2O[C@H](C)C[C@H](N(C)C)[C@H]2OCCCNC(=O)CCCNc2ccnc3cc(Cl)ccc23)[C@](C)(O)C[C@@H](C)CN(C)[C@H](C)[C@@H](O)[C@]1(C)O | 29 nM | 19 nM | 3 | 3 | 50000 nM | 132 | > 64 µg/mL | > 64 µg/mL | > 64 µg/mL | > 10000 µg/mL | 132 |
| CC[C@H]1OC(=O)[C@H](C)[C@@H](O)[C@H](C)[C@@H](O[C@@H]2O[C@H](C)C[C@H](N(C)C)[C@H]2OCCCNC(=O)CNc2ccnc3ccccc23)[C@](C)(O)C[C@@H](C)CN(C)[C@H](C)[C@@H](O)[C@]1(C)O | 1660 nM | 815 nM | 3 | 3 | – | 132 | – | – | – | > 10000 µg/mL | 132 |
| CC[C@H]1OC(=O)[C@H](C)[C@@H](O[C@H]2C[C@@](C)(OC)[C@@H](O)[C@H](C)O2)[C@H](C)[C@@H](O[C@@H]2O[C@H](C)C[C@H](N(C)C)[C@H]2OCCC(=O)NCCNc2ccnc3cc(Cl)ccc23)[C@](C)(O)C[C@@H](C)CN(C)[C@H](C)[C@@H](O)[C@]1(C)O | 18 nM | 13 nM | 3 | 3 | 18000 nM | 132 | 64 µg/mL (≈ 62.5 µM) | 64 µg/mL (≈ 62.5 µM) | 64 µg/mL (≈ 62.5 µM) | > 10000 µg/mL | 132 |
| CCN(CC)CCCC(C)Nc1ccnc2cc(Cl)ccc12 (centres undefined) [CHLOROQUINE] | – | – | – | – | – | – | > 64 µg/mL | > 64 µg/mL | > 64 µg/mL | – | – |
| CC[C@H]1OC(=O)[C@H](C)[C@@H](O)[C@H](C)[C@@H](O[C@@H]2O[C@H](C)C[C@H](N(C)C)[C@H]2OCCCNCc2ccnc3ccccc23)[C@](C)(O)C[C@@H](C)CN(C)[C@H](C)[C@@H](O)[C@]1(C)O | 540 nM | 432 nM | 3 | 3 | > 100000 nM | 132 | > 64 µg/mL | > 64 µg/mL | > 64 µg/mL | > 10000 µg/mL | 132 |
| CC[C@H]1OC(=O)[C@H](C)[C@@H](O)[C@H](C)[C@@H](O[C@@H]2O[C@H](C)C[C@H](N(C)C)[C@H]2OCCCNC(=O)CNc2ccnc3cc(Cl)ccc23)[C@](C)(O)C[C@@H](C)CN(C)[C@H](C)[C@@H](O)[C@]1(C)O | 138 nM | 84 nM | 3 | 3 | > 100000 nM | 132 | > 64 µg/mL | > 64 µg/mL | > 64 µg/mL | > 10000 µg/mL | 132 |
| CC[C@H]1OC(=O)[C@H](C)[C@@H](O)[C@H](C)[C@@H](O[C@@H]2O[C@H](C)C[C@H](N(C)C)[C@H]2OCCCN(C)Cc2cnc3ccccc3c2)[C@](C)(O)C[C@@H](C)CN(C)[C@H](C)[C@@H](O)[C@]1(C)O | 1290 nM | 311 nM | 3 | 3 | > 100000 nM | – | > 64 µg/mL | > 64 µg/mL | > 64 µg/mL | > 10000 µg/mL | – |
| CC[C@H]1OC(=O)[C@H](C)[C@@H](O[C@H]2C[C@@](C)(OC)[C@@H](O)[C@H](C)O2)[C@H](C)[C@@H](O[C@@H]2O[C@H](C)C[C@H](N(C)C)[C@H]2OCCCNC(=O)CNc2ccnc3ccccc23)[C@](C)(O)C[C@@H](C)CN(C)[C@H](C)[C@@H](O)[C@]1(C)O | 119 nM | 68 nM | 3 | 3 | > 100000 nM | 132 | > 64 µg/mL | > 64 µg/mL | > 64 µg/mL | > 10000 µg/mL | 132 |
| CC[C@H]1OC(=O)[C@H](C)[C@@H](O)[C@H](C)[C@@H](O[C@@H]2O[C@H](C)C[C@H](N(C)C)[C@H]2OCCCNCc2cnc3ccccc3c2)[C@](C)(O)C[C@@H](C)CN(C)[C@H](C)[C@@H](O)[C@]1(C)O | 1370 nM | 286 nM | 3 | 3 | > 100000 nM | – | > 64 µg/mL | > 64 µg/mL | > 64 µg/mL | > 10000 µg/mL | – |
| CC[C@H]1OC(=O)[C@H](C)[C@@H](O[C@H]2C[C@@](C)(OC)[C@@H](O)[C@H](C)O2)[C@H](C)[C@@H](O[C@@H]2O[C@H](C)C[C@H](N(C)C)[C@H]2OCCCNC(=O)CCCNc2ccnc3ccccc23)[C@](C)(O)C[C@@H](C)CN(C)[C@H](C)[C@@H](O)[C@]1(C)O | 220 nM | 135 nM | 3 | 3 | > 100000 nM | 132 | > 64 µg/mL | > 64 µg/mL | > 64 µg/mL | > 10000 µg/mL | 132 |
| CC[C@H]1OC(=O)[C@H](C)[C@@H](O)[C@H](C)[C@@H](O[C@@H]2O[C@H](C)C[C@H](N(C)C)[C@H]2OCCCNC(=O)CCCNc2ccnc3cc(Cl)ccc23)[C@](C)(O)C[C@@H](C)CN(C)[C@H](C)[C@@H](O)[C@]1(C)O | 402 nM | 224 nM | 3 | 3 | 75000 nM | 132 | > 64 µg/mL | > 64 µg/mL | > 64 µg/mL | > 10000 µg/mL | 132 |
| CC[C@H]1OC(=O)[C@H](C)[C@@H](O[C@H]2C[C@@](C)(OC)[C@@H](O)[C@H](C)O2)[C@H](C)[C@@H](O[C@@H]2O[C@H](C)C[C@H](N(C)C)[C@H]2OCCCNC(=O)CNc2ccnc3cc(Cl)ccc23)[C@](C)(O)C[C@@H](C)CN(C)[C@H](C)[C@@H](O)[C@]1(C)O | 14 nM | 9 nM | 3 | 3 | 28000 nM | 132 | > 64 µg/mL | > 64 µg/mL | > 64 µg/mL | > 10000 µg/mL | 132 |
| CC[C@H]1OC(=O)[C@H](C)[C@@H](O[C@H]2C[C@@](C)(OC)[C@@H](O)[C@H](C)O2)[C@H](C)[C@@H](O[C@@H]2O[C@H](C)C[C@H](N(C)C)[C@H]2OCCCN(C)Cc2ccnc3ccccc23)[C@](C)(O)C[C@@H](C)CN(C)[C@H](C)[C@@H](O)[C@]1(C)O | 248 nM | 49 nM | 3 | 3 | 45000 nM | 132 | > 64 µg/mL | > 64 µg/mL | > 64 µg/mL | > 10000 µg/mL | 132 |
| CC[C@H]1OC(=O)[C@H](C)[C@@H](O)[C@H](C)[C@@H](O[C@@H]2O[C@H](C)C[C@H](N(C)C)[C@H]2OCCCNc2ccnc3cc(Cl)ccc23)[C@](C)(O)C[C@@H](C)CN(C)[C@H](C)[C@@H](O)[C@]1(C)O | 37 nM | 25 nM | 3 | 3 | 83000 nM | 132 | > 64 µg/mL | > 64 µg/mL | > 64 µg/mL | > 10000 µg/mL | 132 |
| CC[C@H]1OC(=O)[C@H](C)[C@@H](O[C@H]2C[C@@](C)(OC)[C@@H](O)[C@H](C)O2)[C@H](C)[C@@H](O[C@@H]2O[C@H](C)C[C@H](N(C)C)[C@H]2O)[C@](C)(O)C[C@@H](C)CN(C)[C@H](C)[C@@H](O)[C@]1(C)O [AZITHROMYCIN] | – | – | – | – | – | 132 | ≤ 0.125 µg/mL | ≤ 0.125 µg/mL | 0.5 µg/mL (≈ 0.668 µM) | – | 132 |
